The source made the active and inactive calls.
How the values were obtained:
Mus musculus [1] = assay: Reduction in morphine dependence expression in acute morphine dependence ICR mouse model assessed as reduction in jumping behavior at 1 nmol, icv up to 20 mins; type: functional, organism-based
Outline: (§1)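 Acute dependence: morphine 100 mg/kg sc, then naloxone 10 mg/kg ip 4 h later. 1 nmol icv or vehicle given 5 min before naloxone; one control arm had no naloxone. Mice observed 20 min in plexiglass cylinders; jumps counted, then urine and feces weighed.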

Mus musculus [2] = assay: Antinociceptive activity in CD1 mouse assessed as reduction in DAMGO-induced nociception up to10 nmol, icv pretreated for 5 mins followed by DAMGO injection measured up to 2 hrs by tail flick assay; type: functional, organism-based
Mus musculus [3] = assay: Antinociceptive activity in icv dosed CD1 mouse assessed as reduction in CYM51010-induced nociception pretreated for 5 mins followed by CYM51010 injection measured up to 2 hrs by tail flick assay; type: functional
[4] = molecular target: T1, Opioid receptors; mu & delta (Homo sapiens, UniProt P41143+P35372); assay: Antagonist activity at human mu-delta opioid receptor heterodimer expressed in CHO cell membranes assessed as inhibition of DAMGO-induced [35S]-GTPgammaS binding preincubated for 5 mins followed by DAMGO and [35S]-GTPgammaS addition measured after 80 mins; type: functional
T1 sequence (P35372 whole entry, looked up): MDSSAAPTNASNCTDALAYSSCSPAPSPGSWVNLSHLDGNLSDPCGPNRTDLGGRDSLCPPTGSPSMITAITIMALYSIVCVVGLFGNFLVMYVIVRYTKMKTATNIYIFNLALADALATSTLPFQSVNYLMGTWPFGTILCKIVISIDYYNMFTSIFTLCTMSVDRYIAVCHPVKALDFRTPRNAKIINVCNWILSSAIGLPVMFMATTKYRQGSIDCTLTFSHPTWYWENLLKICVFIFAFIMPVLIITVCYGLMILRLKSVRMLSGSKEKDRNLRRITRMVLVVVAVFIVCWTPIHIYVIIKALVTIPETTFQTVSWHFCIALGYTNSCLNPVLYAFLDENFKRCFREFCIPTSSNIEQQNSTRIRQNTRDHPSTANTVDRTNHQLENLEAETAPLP
T1 sequence (P41143 whole entry, looked up): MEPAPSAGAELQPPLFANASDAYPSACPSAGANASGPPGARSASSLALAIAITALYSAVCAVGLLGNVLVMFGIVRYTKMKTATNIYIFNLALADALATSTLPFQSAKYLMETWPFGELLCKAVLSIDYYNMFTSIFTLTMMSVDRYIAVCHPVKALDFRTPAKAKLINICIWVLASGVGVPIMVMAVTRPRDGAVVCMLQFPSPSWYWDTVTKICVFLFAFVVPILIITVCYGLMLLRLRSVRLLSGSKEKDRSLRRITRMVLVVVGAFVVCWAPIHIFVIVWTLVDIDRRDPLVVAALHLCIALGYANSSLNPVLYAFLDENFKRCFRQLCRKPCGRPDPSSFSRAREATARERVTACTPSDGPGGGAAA
Outline: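 MDOR-CHO membranes were preincubated 5 min with antagonist concentration curve, then 1 µM DAMGO and 0.1 nM 35S-GTPγS were added. Incubated 30°C, 80 min; filter harvest, scintillation counting. Normalized to agonist alone and vehicle. N = 3 independent experiments in duplicate.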

[5] = molecular target: Delta-type opioid receptor (Homo sapiens, UniProt P41143); assay: Displacement of [3H]-diprenorphine from human DOR expressed in CHO cell membranes after 80 mins by scintillation counting analysis; conditions: cho
Chain of Delta-type opioid receptor (P41143 whole entry): as the sequence (P41143 whole entry, looked up) above
Outline: (§2)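 Competition binding on MOR-, DOR- or MDOR-CHO membranes used a fixed 3H-diprenorphine level against competitor concentration curves; 30°C, 80 min, GF/B filtration, scintillation counting. Nonspecific binding defined with 500 nM each DMT-Tic-Ala-OH and CTAP. Ki was derived from IC50 and the 3H-diprenorphine KD in each line; MDOR data fitted with a 2-site model. N = 3-4, mean ± SEM.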

Mu-type opioid receptor = Mu-type opioid receptor (Homo sapiens, UniProt P35372); assay: Displacement of [3H]-diprenorphine from human MOR expressed in CHO cell membranes after 80 mins by scintillation counting analysis; conditions: cho; outline: as §2
Chain of Mu-type opioid receptor (P35372 whole entry): as the sequence (P35372 whole entry, looked up) above

Homo sapiens [6] = species on record: Homo sapiens; assay: Selectivity ratio of IC50H for human mu-delta opioid receptor heterodimer expressed in CHO cell membranes to IC50 for human DOR expressed in CHO cell membranes; type: cell-based
Mus musculus [7] = assay: Reduction in morphine dependence expression in acute morphine dependence ICR mouse model assessed as inhibition of naloxone-precipitated GI effects of withdrawal at 1 nmol, […] administered 5 mins prior to naloxone injection measured up to 20 mins; type: functional, organism-based
Mus musculus [8] = assay: Reduction in morphine dependence expression in chronic morphine dependence ICR mouse model assessed as inhibition of naloxone-precipitated jumping behavior at 1 nmol, icv administered 5 mins prior to naloxone injection measured up to 20 mins relative to control; type: functional; set-up: scale not given: the % may be the effect or the level left
Outline: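 Chronic dependence: morphine sc twice daily at 10, 20 and 35 mg/kg on days 1-3, single 35 mg/kg on morning of day 4. Naloxone 30 mg/kg ip 4 h later. 1 nmol icv or vehicle 5 min before naloxone. Jumps counted over 20 min in plexiglass cylinders, then urine and feces weighed.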

[9] = molecular target: T1, Opioid receptors; mu & delta; assay: Antagonist activity at human mu-delta opioid receptor heterodimer expressed in CHO cell membranes assessed as inhibition of CYM51010-induced [35S]-GTPgammaS binding at high site fraction preincubated for 5 mins followed by CYM51010 and [35S]-GTPgammaS addition measured after 80 mins relative to control; type: functional
Outline: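 35S-GTPγS coupling in MDOR-CHO membranes: 5 min antagonist pre-incubation, then 1 µM CYM51010 plus 0.1 nM 35S-GTPγS, 30°C for 80 min, filtration and scintillation read. A 3-variable 2-site antagonist fit gave FHIGH, the fraction of the high-potency site. N = 3-4 independent experiments.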

Mus musculus [10] = assay: Antinociceptive activity in CD1 mouse assessed as reduction in DSLET-induced nociception up to 10 nmol, icv pretreated for 5 mins followed by DSLET injection measured up to 2 hrs by tail flick assay; type: functional, organism-based
Mus musculus [11] = species on record: Mus musculus; assay: Antinociceptive activity in CD1 mouse assessed as reduction in SNC80-induced nociception at 10 nmol pretreated for 5 mins followed by SNC80 injection measured up to 2 hrs by tail flick assay; type: functional, organism-based
Outline: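 Male CD-1 mice received 10 nmol icv (vehicle 2% DMSO/10% Tween80/88% water), 5 min before sc agonist. SNC80 was 10 mg/kg in 20% DMSO/10% Tween80/70% saline; morphine was given in saline. 52°C tail flick, 10 s cutoff, recorded over a 2 h time course; experimenter blinded.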

[12] = molecular target: T1, Opioid receptors; mu & delta; assay: Displacement of [3H]-diprenorphine from human mu-delta opioid receptor expressed in CHO cell membranes after 80 mins by scintillation counting analysis; outline: as §2
Mus musculus [13] = assay: Antinociceptive activity in icv dosed CD1 mouse assessed as reduction in Deltorphin-2-induced nociception pretreated for 5 mins followed by Deltorphin-2 injection measured up to 2 hrs by tail flick assay; type: functional
Mus musculus [14] = assay: Effect on tail flick response in CD1 mouse up to 10 nmol, icv measured up to 2 hrs; type: ADME, organism-based; conditions: in vivo, icv_or_intrathecal
Outline: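 Naïve male CD-1 mice were given a dose range up to 10 nmol icv, 5 min before icv vehicle in place of agonist. Tail flick latency in 52°C water (10 s cutoff) recorded over 2 h, baseline first; experimenter blinded.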

[15] = molecular target: T1, Opioid receptors; mu & delta; assay: Antagonist activity at human MOR expressed in CHO cell membranes mixed with human DOR expressed in CHO cell membranes assessed as inhibition of CYM51010-induced [35S]-GTPgammaS binding preincubated for 5 mins followed by CYM51010 and [35S]-GTPgammaS addition measured after 80 mins; type: functional
Outline: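 MOR-CHO and DOR-CHO membranes mixed at the molar ratio from MDOR-CHO saturation binding (Bmax 7.9 pmol/mg DOR, 1.1 pmol/mg MOR). Antagonist curve preincubated 5 min, then 1 µM CYM51010 and 0.1 nM 35S-GTPγS. Incubated 30°C, 80 min, then filtered and counted. Normalized to CYM51010 alone and vehicle. N = 3 independent experiments in duplicate.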

Mus musculus [16] = assay: Reduction in morphine dependence expression in acute morphine dependence ICR mouse model assessed as inhibition of naloxone-precipitated jumping behavior at 1 nmol, icv administered 5 mins prior to naloxone injection measured up to 20 mins relative to control; type: functional; set-up: scale not given: the % may be the effect or the level left; outline: as §1
[17] = molecular target: T1, Opioid receptors; mu & delta; assay: Antagonist activity at human mu-delta opioid receptor heterodimer expressed in CHO cell membranes assessed as inhibition of CYM51010-induced [35S]-GTPgammaS binding at high site fraction preincubated for 5 mins followed by CYM51010 and [35S]-GTPgammaS addition measured after 80 mins; type: functional
Outline: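 Membranes from CHO cells stably expressing human opioid receptor (N-terminal tagged) were preincubated 5 min with antagonist concentration curves, then given 1 µM CYM51010 and 0.1 nM 35S-GTPγS; 30°C, 80 min, GF/B filtration, scintillation counting. Normalized to CYM51010 alone (100%) and vehicle (0%). Fits: 1-site for MOR/DOR (IC50), 2-site for MDOR (IC50HIGH). N = 3-4, duplicate, mean ± SEM.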

Homo sapiens [18] = species on record: Homo sapiens; assay: Selectivity ratio of KiH for human mu-delta opioid receptor heterodimer expressed in CHO cell membranes to Ki for human DOR expressed in CHO cell membranes; type: cell-based

N[C@@H](Cc1ccc(O)cc1)C(=O)N1Cc2ccccc2C[C@@H]1C(=O)NCC(=O)NCCCCC(=O)N[C@H](CCCCNC(=O)CCCCNC(=O)CNC(=O)[C@@H](Cc1cccc2ccccc12)NC(=O)[C@H](Cc1ccccc1)NC(=O)[C@@H]1CCCN1C(=O)[C@@H](N)Cc1ccc(O)cc1)C(=O)O
Activity (Mus musculus [1]): inactive
Activity (Mus musculus [2]): inactive
A50 (Mus musculus [3]): 2.04 nmol
Activity (Mus musculus [3]): Dose-dependent effect
IC50 [4]: 153 nM
Ki [5]: 84 nM
Ki (Mu-type opioid receptor): > 1000 nM
Ratio IC50 (Homo sapiens [6]): 89
Activity (Mus musculus [7]): inactive
Activity (Mus musculus [8]): 85.2%
Imax [9]: 39%
Activity (Mus musculus [10]): inactive
Activity (Mus musculus [11]): inactive
KiH [12]: 0.63 nM
A50 (Mus musculus [13]): 7.77 nmol
Activity (Mus musculus [13]): Dose-dependent effect
Activity (Mus musculus [14]): Non-Toxic
IC50H [15]: 89 nM
IC50L [15]: > 1000 nM
Activity (Mus musculus [16]): 53.2%
IC50H [17]: 0.85 nM
IC50L [17]: > 1000 nM
Ratio Ki (Homo sapiens [18]): 133
